# Results published in PMC6585461 (Biomaterials, 2019).
# Assays:
# SKOV-3 cells = assay: Intracellular uptake of RB-BSA by confocal microscopy; format: cell-based; conditions: BSA ~60 μg/mL, 2 h, 37 °C
# Method in brief: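 SKOV-3 cells in McCoy's 5A with 10% FBS were seeded at 5 × 10⁴ per well and allowed to adhere for 24 h. Lysosomes were labelled with LysoTracker Green DND-26 for 30 min at 37 °C. Rhodamine B-labelled BSA, free or nanocarrier-loaded (final BSA ~60 μg/mL), was added for 2 h. Cells were washed three times with PBS, fixed in 4% paraformaldehyde for 15 min at room temperature, DAPI-stained and imaged by laser scanning confocal microscopy.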
# blood glucose = assay: Hypoglycemic effect of insulin formulations; format: in vivo, BALB/c mice; conditions: fasted mice, s.c., 2 IU/kg
# Method in brief: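 Healthy BALB/c mice, 6-7 weeks old, were fasted overnight with water only and kept fasted throughout, n=6 per group. They received a subcutaneous injection at an insulin dose of 2 IU/kg, either free insulin or insulin loaded in nanocarriers at a 1/10 insulin:polymer mass ratio. Blood glucose was followed with a glucose meter over 0-6 h. Area above the curve was calculated by the trapezoidal method.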
Substance,cellular uptake of RB-BSA (free or loaded in the nanocarrier) (SKOV-3 cells),"glycemic decrease (blood glucose; 30 min after injection, n=6) [%]","blood glucose recovery, % of basal level (blood glucose; after 2 h) [%]",time of maximal blood glucose drop (nadir) (blood glucose; n=6) [h]
"RB-BSA: Rhodamine B (RB)-labeled BSA, model protein",minimal,,,
insulin: insulin (MW: 5807 Da),,32,80,1
